Screening data deposited in PubChem BioAssay by The Scripps Research Institute Molecular Screening Center.
Only some compounds are listed: those with a hit (about 2.5% of all), similar ones and a draw of the others.
OX1R antag-1 = OX1R (HCRTR1) antagonists, primary screen, fluorescence, CHO/OX1R cells, Fluo-8 calcium, orexin A; Orexin/Hypocretin receptor type 1 (Homo sapiens), O43613; Fluo-8 calcium fluorescence; 0.43% of 330,000 active; inhibition, % at 5 µM;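 active means inhibition above its plate's threshold, mean inhibition of all tested compounds on the plate plus 3 SD, cut at about 37% in these data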
Target sequence (O43613 whole entry, looked up): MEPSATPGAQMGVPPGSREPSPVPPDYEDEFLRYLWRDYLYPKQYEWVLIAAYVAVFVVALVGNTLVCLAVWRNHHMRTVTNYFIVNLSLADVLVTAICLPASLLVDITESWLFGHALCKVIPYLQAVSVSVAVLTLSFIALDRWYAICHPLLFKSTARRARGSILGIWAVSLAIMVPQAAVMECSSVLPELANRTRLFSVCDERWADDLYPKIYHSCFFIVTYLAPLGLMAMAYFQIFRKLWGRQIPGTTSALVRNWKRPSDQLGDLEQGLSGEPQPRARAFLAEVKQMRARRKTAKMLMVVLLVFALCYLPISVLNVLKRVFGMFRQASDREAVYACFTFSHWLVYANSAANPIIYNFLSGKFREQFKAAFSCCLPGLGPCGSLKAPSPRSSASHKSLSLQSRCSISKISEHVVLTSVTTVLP
CHO parental Ca = ATP-evoked calcium signal inhibitors, parental CHO, primary screen, counter-screen for OX1R antagonist project, cell-based, fluorescence, Fluo-8 calcium dye. parental CHO-K1, ATP-induced calcium, Fluo-8 fluorescence. inhibition, % at 5.6 µM. 0.63% of 330,000 active. AID 463079, 2010;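 active means inhibition above that plate's mean sample inhibition plus 3 SD, cut at about 26% in these data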
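Material: Parental CHO cells | Reagent: ATP | Compound dosing: Single nominal dose of 5.6 µM per compound | Detection: Intracellular calcium via Fluo-8 no-wash fluorescent dye | Read-out: % inhibition of ATP-induced calcium mobilization | Benchmarks: Low control ATP plus DMSO, high control DMSO only | Replicates: Singlicate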
OX1R antag-2 = antagonists of human orexin 1 receptor (OX1R); Orexin/Hypocretin receptor type 1 (Homo sapiens), O43613; OX1R-expressing cells, FRET antagonist read-out; inhibition, % at 6.6 µM; 1.8% of 330,000 active; AID 485270, 2010; in the data active means inhibition mostly above about 38%, no sharp cut-off; inactive means mostly below about 40%
TRPN1 ag = zebrafish TRPN1 channel agonists, primary screen, cell-based, HEK293, calcium fluorescence; transient receptor potential cation channel N1 (TRPN1/NompC), Danio rerio; 0.18% of 220,000 active; HEK293 zebrafish TRPN1-YFP, Fluo-8 calcium fluorescence; 100% = response to 87 µM carbachol; activation, % at 3 µM;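 active means activation above its plate's cutoff, the mean activation of test wells on that plate plus 3 SD, cut at about 19% in these data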
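Material – zebrafish TRPN1-YFP in HEK293 cells · Doses – 3 µM single point · Schedule – dye 1 h 37 °C plus 30 min RT · Signal – Fluo-8 calcium fluorescence, excitation 470-495 nm, emission 515-575 nm · Read-out – % activation versus carbachol response · Control set – carbachol high, DMSO low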
TRPML3 ag = human TRPML3 channel agonists, primary screen, cell-based, HEK293 TRPML3-YFP, Fluo-8 calcium fluorescence, 3 µM; activation, % at 3 µM; 0.29% of 220,000 active; AID 1448, 2008; Mucolipin-3 (Homo sapiens), Q8TDD5; 100% = the carbachol control signal;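 active means activation above its plate's cutoff, the mean activation of the plate's test wells plus 3 SD, cut at about 12% in these data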
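system = HEK293 cells stably carrying human TRPML3-YFP | doses = one concentration, 3 µM nominal, 0.3% DMSO | timing = dye loading 1 h 37 °C then 30 min ambient, 125 s read | detection = Fluo-8 calcium dye fluorescence, ex 470-495, em 515-575 nm | benchmarks = high control carbachol 87 µM, low control DMSO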
Of the large screens only hits and unclear results are named; the others gave an inactive call.

O=C(CCN1C(=O)/C(=C\c2ccccc2)SC1=S)NNC(=O)c1ccccc1O	OX1R antag-2 64 (no result: TRPN1 ag, TRPML3 ag)
Cc1cc(C)cc(NC(=O)Nc2ccc(-n3ccc(C(F)(F)F)n3)cc2)c1	OX1R antag-1 54, CHO parental Ca 40, OX1R antag-2 54
O=C(O)C1C2CCC(C2)C1C(=O)N1CCCC1 (centres undefined)	none (no result: TRPN1 ag, TRPML3 ag)
O=C(CNC(=O)c1ccc2c(c1)OCO2)N/N=C/c1cc(Br)ccc1O	OX1R antag-2 48 (no result: TRPN1 ag, TRPML3 ag)
O=C(OCC(=O)c1c[nH]c2ccccc12)c1ccc([N+](=O)[O-])s1	OX1R antag-2 51
O=C(Nc1cc(F)ccc1F)C1CCCN1S(=O)(=O)c1cccc2nsnc12 (centres undefined)	OX1R antag-2 70 (no result: TRPN1 ag, TRPML3 ag)
Cn1nc(C(=O)OCC(=O)c2ccc(Cl)cc2)c2ccccc2c1=O	none (no result: TRPN1 ag, TRPML3 ag)
CCN(CC)S(=O)(=O)c1ccc(C(=O)Nc2ccc(Cc3ccncc3)cc2)cc1	OX1R antag-1 81.7, CHO parental Ca 84.6, OX1R antag-2 39.2
CCn1c2ccccc2c2cc(NC(=O)c3coc(=O)c(Br)c3)ccc21	none
Cc1cc(C(=O)NC2CCCc3c2cnn3-c2ccc(C(C)(C)C)cc2)nn1C (centres undefined)	CHO parental Ca 51 (no result: TRPN1 ag, TRPML3 ag)
CN(Cc1nccn1C)C(=O)C1CCC(=O)N(Cc2cccc(C(F)(F)F)c2)C1 (centres undefined)	none (no result: TRPN1 ag, TRPML3 ag)
CCCN(CC(=O)Nc1ccccc1OC)C(=O)c1ccc2c(c1)NC(=O)C(C)S2 (centres undefined)	none (no result: TRPN1 ag, TRPML3 ag)
O=C(Nc1ccccc1C(=O)OCC(=O)c1c[nH]c2ccccc12)c1ccco1	OX1R antag-2 50
O=C(O)c1ccccc1C(=O)Nc1ccc(-n2ccc(C(F)(F)F)n2)cc1	none
O=[N+]([O-])c1ccc2c(c1)nc1n2CCCCC1	none
O=c1c2c([N+](=O)[O-])cc([N+](=O)[O-])cc2nc2ccccn12	OX1R antag-2 73.2 (no result: TRPN1 ag, TRPML3 ag)
O=C(Nc1nnc(-c2cccs2)o1)c1cc(-c2ccccc2)nc2ccccc12	OX1R antag-2 46
CC(=O)NC(Cc1c[nH]c2ccccc12)C(=O)OCC(=O)Nc1ccc2c(c1)OCO2 (centres undefined)	none
CCN(CC(=O)NCc1cccs1)C(=O)c1ccc(-c2ccc(F)cc2)o1	none (no result: TRPN1 ag, TRPML3 ag)
CC(=O)c1c(C)n([O-])c2ccc(C)cc2[n+]1=O	OX1R antag-2 40.9
Cc1ccc(S(=O)(=O)N(CC(=O)N2CCOCC2)c2ccccc2F)cc1	none (no result: TRPN1 ag, TRPML3 ag)
C[C@H](CO)N1C[C@H](C)[C@H](CN(C)CC2CCCCC2)Oc2ccc(NS(=O)(=O)c3ccc(F)cc3)cc2CC1=O	none (no result: TRPN1 ag, TRPML3 ag)
Cc1ccc(CONC(=O)c2cccc([N+](=O)[O-])c2)cc1	none (no result: TRPN1 ag, TRPML3 ag)
CS(=O)(=O)c1ncc(Cl)c(C(=O)Nc2ccc3ccccc3c2)n1	none (no result: OX1R antag-1, CHO parental Ca, OX1R antag-2)
Fc1ccccc1CN1CCCN(C(=S)Nc2cccc(Cl)c2)C1	CHO parental Ca 40.3
Cc1ccc(-c2csc(NC(=O)CN3CCOCC3)n2)cc1C	none (no result: TRPN1 ag, TRPML3 ag)
O=[N+]([O-])c1cccc(-c2ccc(/C=N/n3c(-c4ccccc4)n[nH]c3=S)o2)c1	none
CCCn1c(N)c(NCCN2CCOCC2)c(=O)[nH]c1=O	none
COn1c(=O)c(-c2ccc(C)cc2)[n+]([O-])c2ccccc21	none (no result: TRPN1 ag, TRPML3 ag)
O=C(CSc1nc2ncc(Cl)cc2[nH]1)Nc1ccccc1-c1ccccc1	OX1R antag-2 34.6 (no result: TRPN1 ag, TRPML3 ag)
CCOC(=O)C1(Cc2ccc(Cl)cc2)CCN(C(C)Cc2ccc(O)c(OC)c2)CC1 (centres undefined)	CHO parental Ca 38 (no result: TRPN1 ag, TRPML3 ag)
COc1cc(/C=C2\SC(=S)N(C(Cc3ccccc3)C(=O)O)C2=O)ccc1O (centres undefined)	TRPN1 ag 22.4, TRPML3 ag 11.9
CN(c1ccc(C(=O)N/N=C/c2cccc([N+](=O)[O-])c2)cc1)S(=O)(=O)c1ccccc1	none (no result: TRPN1 ag, TRPML3 ag)
O=S(=O)(c1ccc(Cl)cc1)N1CCC(O)(CN2CCN(Cc3ccccc3)CC2)CC1	none
O=C(Nc1ccc(-n2ccc(C(F)(F)F)n2)cc1)Nc1cccc(Cl)c1	OX1R antag-1 57
O=C(CN1C(=O)C(=O)c2ccccc21)OCN1C(=O)c2ccccc2C1=O	OX1R antag-2 44
OCCSc1nc(-c2ccccc2)nc2ccc(F)cc12	OX1R antag-2 47
CC1(C)CC(=O)C2=C(C1)N=C1c3ccccc3C(=O)C1C2c1ccc(Cl)cc1 (centres undefined)	OX1R antag-2 96
